Read-outs that look alike come from different tables or passages of the source. Ends that are not written are not given here. Peptide text beside a SMILES is read from it.

Sequences and labels used below:
B1: NS3 domain of HCV genotype-4 (domain or fragment)
chain: APITAYAQQTRGLFSTIVTSLTGRDTNENCGEVQVLSTATQSFLGTAVNGVMWTVYHGAGAKTISGPKGPVNQMYTNVDQDLVGWPAPPGVRSLAPCTCGSADLYLVTRHADVIPVRRRGDTRGALLSPRPISILKGSSGGPLLCPMGHRAGIFRAAVCTRGVAKAVDFVPVESLETTMRSP

In one series the target is T1, NS3 genotype-4 (Hepatitis C virus genotype 4a, UniProt O39929).
T1 sequence (O39929 1027-1657 limits assumed): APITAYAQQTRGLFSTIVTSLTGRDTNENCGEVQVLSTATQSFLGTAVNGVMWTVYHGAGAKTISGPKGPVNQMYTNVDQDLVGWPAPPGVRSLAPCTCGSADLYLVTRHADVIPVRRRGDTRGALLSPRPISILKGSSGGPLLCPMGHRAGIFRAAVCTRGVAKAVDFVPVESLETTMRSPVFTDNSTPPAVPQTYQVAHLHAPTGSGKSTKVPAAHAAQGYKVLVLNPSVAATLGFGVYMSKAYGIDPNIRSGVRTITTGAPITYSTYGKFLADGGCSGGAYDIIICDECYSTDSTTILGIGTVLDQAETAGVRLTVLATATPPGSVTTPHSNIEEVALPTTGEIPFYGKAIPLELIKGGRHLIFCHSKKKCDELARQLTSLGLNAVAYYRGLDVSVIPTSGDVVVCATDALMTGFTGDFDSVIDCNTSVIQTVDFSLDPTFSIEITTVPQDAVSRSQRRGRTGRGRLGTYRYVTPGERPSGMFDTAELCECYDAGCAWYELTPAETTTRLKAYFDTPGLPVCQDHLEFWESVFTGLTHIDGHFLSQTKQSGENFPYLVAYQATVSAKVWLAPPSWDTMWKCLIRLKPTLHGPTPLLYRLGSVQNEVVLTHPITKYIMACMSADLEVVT
Description: Fluorescence anisotropy, dissociation constant of FITC-NS4A with NS3. The series is classed as binding, HCV genotype-4. The essentials:
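His-tagged HCV-4 NS3 domain (expressed in E. coli Rosetta (DE3) pLysS, Ni-NTA purified) serially diluted in 20 mM HEPES, 10 mM DTT, 200 mM NaCl, pH 7.6, with 0.1 µM FITC-labelled NS4A 21'-34' core peptide. Shaken at room temperature for 15, 45, 90 and 120 min. Fluorescence anisotropy read at 480/520 nm. Kd fitted with a single-binding-site model at 90 min.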
(Polarisation of emitted light reports the rotation of a fluorescent probe.)

Series [1] relates to NS3 domain of HCV genotype-4. Description: Differential static light scattering. The series is classed as binding.
The target in series [2] is B1. The series can be described thus: differential static light scattering.
The target of series [3] is B1. The series can be described thus: differential static light scattering.
Series [4] deals with B1. Description: differential static light scattering.
Series [5] has as its target B1. Description: differential static light scattering.
The target of series [6] is B1. The series can be described thus: differential static light scattering.
The target of series [7] is B1. Description: differential static light scattering.
The target in series [8] is B1. The series can be described thus: differential static light scattering.
The target of series [9] is T2, fluorescein isothiocyanate-labeled NS4A(21'-34') core peptide (hepatitis C virus, also: FITC label, position not given here).
T2 peptide: KKGSVVIVGRIVLSGKK
The series can be described thus: fluorescence polarisation.

By Kd is commonly meant the concentration at which binding is half-saturated. Low values mean tighter binding, high ones weaker binding. In the case of `CC[C@H](C)[C@H](NC(=O)[C@H](CCCNC(=N)N)NC(=O)CNC(=O)[C@@H](NC(=O)[C@@H](NC(=O)[C@@H](NC(=O)[C@@H](NC(=O)[C@H](CO)NC(=O)CNC(=O)[C@H](CCCCN)NC(=O)[C@@H](N)CCCCN)C(C)C)C(C)C)[C@@H](C)CC)C(C)C)C(=O)N[C@H](C(=O)N[C@@H](CC(C)C)C(=O)N[C@@H](CO)C(=O)NCC(=O)N[C@@H](CCCCN)C(=O)N[C@@H](CCCCN)C(=O)O)C(C)C` [NS4A] (H-KKGSVVIVGRIVLSGKK-OH), binding on NS3 genotype-4 was characterised by a dissociation constant (Kd) of 169 ± 3.7 nM.

Regarding GSxG23VIVGRIVLSG [Pep-15], the “Tagg shift higher than that of the native NS4A” value in series [1] (2:1 ratio, room temperature, 2 h) was 1.07 °C. In addition, the “binding affinity by DSLS compared with the native peptide” value in [1] (all conditions (Fig. S6)) is “higher binding affinity than the native peptide”.

As for KKGSVVIVGRIVLSGKK [native NS4A(21'-34') core peptide (KK-GSVVIVGRIVLSG-KK)], the ΔTagg worked out at 1.71 °C in [2]; 1.62 °C in [3]; 2.09 °C in series [4]; 2.83 °C in [5]; 0.998 °C in series [6]; 1.97 °C in [7]. Also, the ΔTagg in series [8] came to 3.16 °C.

For B1, the Kd in series [9] was found to be 169 ± 3.7 nM.

Source of the values: publication PMC7195562 (Journal of Advanced Research, 2020).
